Hits are enriched below; roughly 3.7% of the tested compounds scored in any of these assays.
aDG glyco act: activators of alpha-DG glycosylation, primary screen, uHTS, Pro5-aDG cells, AlphaScreen; alpha-DG glycosylation AlphaScreen (IIH6); 0% Pro5, 100% B10-LARGE cell signal; activation, % at 10 µM; 360,000 tested, 0.22% active; AID 624168, 2012;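 active = activation of at least 8% versus controls, or a plate z-score of at least 8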;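 also: Pro5 are CHO cells carrying HIG-tagged alpha-DG that lacks glycosylation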
NR3A LBD binder: binders of NR3A ligand-binding domain, primary screen, biophysical, differential scanning fluorimetry, uHTS. NR3A LBD differential scanning fluorimetry, Tm shift; 0% = protein alone, 100% = glycine-bound protein. AID 1259313, 2017. Glutamate receptor ionotropic, NMDA 3A (GRIN3A) ligand-binding domain. 340,000 tested, 2.5% active. Tm shift relative to glycine control, % at 25 µM;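 active = melting temperature shift of at least 10% of the positive control shift, at one fixed dose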
proCasp7 act: procaspase-7 activators, primary screen, counter-screen for procaspase-3 activator project, biochemical, absorbance, HTS, human | 330,000 tested, 0.093% active | activation, % at 8.5 µM | AID 463210, 2010 | recombinant procaspase-7, Ac-DEVD-pNA absorbance 405 nm; D23A/D198A/D206A triple mutant, cannot self-cleave; scale: DMSO 0, 5 µM enzyme 100;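 active = percent activation above the screen-wide mean plus 3 SD, cut at about 25% in these data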
Target sequence (P55210 whole entry D23A/D198A/D206A): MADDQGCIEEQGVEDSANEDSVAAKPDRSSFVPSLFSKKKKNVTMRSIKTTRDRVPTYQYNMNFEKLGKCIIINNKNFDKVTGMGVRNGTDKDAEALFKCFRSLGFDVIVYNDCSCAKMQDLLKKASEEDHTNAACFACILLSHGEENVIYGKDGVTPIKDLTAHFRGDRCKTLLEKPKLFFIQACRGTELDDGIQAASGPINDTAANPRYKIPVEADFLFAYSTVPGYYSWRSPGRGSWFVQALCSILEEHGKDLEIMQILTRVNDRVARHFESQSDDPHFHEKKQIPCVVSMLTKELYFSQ
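Test system: Procaspase-7 triple mutant (PC-7 D3A). Also added: Ac-DEVD-pNA substrate, 400 µM as added. Schedule: 1 h enzyme–compound preincubation and 2 h substrate reaction, both 25 °C. Signal: p-Nitroaniline absorbance at 405 nm, read at 0 and 120 min. Control set: low DMSO alone, high DMSO plus 5 µM PC-7.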
MPTP inh: mitochondrial permeability transition pore inhibitors, primary screen, biochemical, isolated mouse mitochondria, absorbance | Ca2+ swelling absorbance, 30 min | inhibition, % at 10 µM | 360,000 tested, 1.4% active | AID 602449, 2012;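 active = inhibition of 50% or more, scaled per plate between neutral and stimulator controls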;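 also: 0% = DMSO wells given calcium and 100% = 1 mM EGTA wells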
proCasp3 act: activators of human procaspase-3 D3A mutant, primary screen, biochemical, absorbance, PC-3 D3A mutant, single concentration | AID 463141, 2010 | activation, % at 8.5 µM | recombinant procaspase-3 D3A, Ac-DEVD-pNA absorbance 405 nm | 330,000 tested, 0.11% active | Caspase-3 (Homo sapiens), P42574;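 active = activation above the mean of all tested compounds plus 3 SD, cut at about 21% in these data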;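 also: 0% = DMSO alone and 100% = DMSO wells spiked with extra 5 µM PC-3 D3A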
Target sequence (P42574 whole entry D9A/D28A/D175A): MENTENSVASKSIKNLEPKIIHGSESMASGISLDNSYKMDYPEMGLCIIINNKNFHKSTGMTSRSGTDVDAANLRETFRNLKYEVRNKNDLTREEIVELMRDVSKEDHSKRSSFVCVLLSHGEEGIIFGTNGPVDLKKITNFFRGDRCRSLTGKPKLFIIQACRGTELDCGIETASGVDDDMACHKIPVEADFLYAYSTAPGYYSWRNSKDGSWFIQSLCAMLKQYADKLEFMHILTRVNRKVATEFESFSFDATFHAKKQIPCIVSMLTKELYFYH
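material = Procaspase-3 D3A mutant | probe or stimulus = Ac-DEVD-pNA | compound = single dose, 8.5 µM nominal compound, 0.8% DMSO | timing = 1 h preincubation, 2 h reaction | measured by = 405 nm absorbance of p-nitroaniline, reads at 0 and 120 min | benchmarks = DMSO-only low control, 5 µM PC-3 D3A high control | repeats = singlicate, each compound tested once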
* hit, by the source's call; / = no result given.

SMILES | aDG glyco act | NR3A LBD binder | proCasp7 act | MPTP inh | proCasp3 act
CC(=O)Nc1ccc2nc(SCC(=O)Nc3ccc(N4CCOCC4)c(Cl)c3)sc2c1 | -0.3 | 25.0* | 9.2 | 2.1 | 0.2
CCN(CC)S(=O)(=O)c1cc(C(=O)OCC(=O)Nc2cccc(Br)c2)ccc1F | 0.0 | 18.4* | 0.9 | 35.9 | 5.7
COc1ccccc1Nc1nc(-c2sc(NC(=O)c3ccc([N+](=O)[O-])cc3)nc2C)cs1 | / | / | -14.1 | / | 8.3
CCOC(=O)NC(=S)Nc1ccc(C(C)(C)C)cc1Br | 0.3 | 18.3* | 5.2 | -2.4 | -1.9
CCC(CNc1cc(OC)cc2cccnc12)NC1CCCCC1 (configuration not stated) | 7.1* | -1.2 | -3.0 | 0.6 | -3.0
COc1ccc(NS(=O)(=O)c2cc([N+](=O)[O-])ccc2N/N=C\c2c(C)[nH]c3ccccc23)cc1 | 0.1 | 28.3* | 3.2 | 2.0 | -2.8
O=C(OCc1ccccc1)/C(=C/c1ccccc1Cl)NC(=O)c1ccco1 | -0.1 | 14.8* | -0.1 | 0.6 | 1.3
Cc1ccc(S(=O)(=O)N2CCC(=O)c3ccccc32)cc1 | 0.2 | / | / | 1.1 | /
CC(C)CC(=O)NC(=S)Nc1ccccc1C(F)(F)F | -0.1 | -0.5 | -7.2 | -0.4 | -6.0
CC(C)=CCCC1(C)C=Cc2c(c(C)cc3c2[nH]c2cc(O)ccc23)O1 (configuration not stated) | 0.4 | 18.6* | -0.1 | 2.7 | 0.5
CC(C)n1c(N)c(C#N)c2ccc([N+](=O)[O-])cc2c1=O | 1.5 | -5.7 | -0.5 | 6.4 | 8.7
CC(=O)c1cccc(NC(=O)Nc2ccccc2)c1 | 0.0 | -10.9 | 8.9 | 0.6 | 4.9
O=C(Nc1cccc(C(=O)N2CCOCC2)c1)c1ccccc1 | 0.0 | -0.1 | 6.6 | -0.9 | -8.1
CCCCn1c(N)c(N(CCOC)C(=O)CC2CCCCC2)c(=O)[nH]c1=O | -0.1 | -1.2 | / | 2.4 | /
COc1cc(/C=N/NS(=O)(=O)c2ccc(C)c([N+](=O)[O-])c2)ccc1O | -0.1 | -7.3 | -12.7 | -6.2 | -15.3
Cc1nc2cc(NS(=O)(=O)c3cccc(F)c3)ccc2s1 | -0.3 | 7.4 | 5.7 | -1.0 | 11.7
Cn1c(O)c(C=NCCCCCC(=O)O)c(=O)n(C)c1=O | -0.1 | 0.5 | / | 0.3 | /
Cc1onc(-c2ccccc2)c1C(=O)NC(=S)Nc1sc2c(c1C#N)CCCC2 | -0.2 | 10.6* | -29.8 | 41.6 | -15.1
O=C(COc1ccccc1C(=O)N/N=C\c1ccc(O)c(O)c1)N/N=C/c1ccc(O)c(O)c1 | 0.0 | 13.3* | -7.3 | 4.3 | -9.4
COc1cccc(C(NC(C)=O)c2nc(-c3cnn(C)c3)cs2)c1 (configuration not stated) | -0.2 | / | / | 0.2 | /
CCN1CC(c2ccccc2)C(c2ccc(Cl)cc2)=N1 (configuration not stated) | 0.1 | 11.6* | -1.3 | 5.4 | -9.6
COC(=O)N/N=C/c1c(C)c(C(=O)c2ccc(F)cc2)n2ccccc12 | -0.1 | 1.2 | -1.2 | 1.3 | 4.8
O=C(NCc1cccc(Cl)c1)c1ccc(S(=O)(=O)Nc2cccc(C(F)(F)F)c2)cc1 | 0.3 | 28.0* | -3.7 | 4.3 | -10.2
CCOC(=O)C1=CCN(S(=O)(=O)c2ccccc2Br)C1c1ccccc1 (configuration not stated) | 0.0 | / | / | -0.9 | /
CCN(CC)CCCNc1nnc(C)c(=O)[nH]1 | -0.1 | 11.0* | -8.8 | 1.0 | 3.7
SMILES | aDG glyco act | NR3A LBD binder | proCasp7 act | MPTP inh | proCasp3 act
CC(=O)c1ccc(NC(=O)CSc2nnc(NC(=O)c3ccco3)s2)cc1 | 0.0 | 18.9* | -5.7 | -0.4 | 7.0
O=C(Nc1c(Cl)cc2c(c1Cl)Cc1cc([N+](=O)[O-])ccc1-2)C(Cl)Cl | 0.1 | -9.8 | / | 27.5 | /
CCc1ccc(-n2nc3ccc(NC(=O)c4ccc5c(c4)OCO5)cc3n2)cc1 | -0.1 | 15.2* | 4.8 | 2.4 | 6.9
C=CCSc1nc2c(N)ncnc2n1C1OC(CO)C(O)C1O (configuration not stated) | 0.0 | / | / | -0.7 | /
N#CCC(=N)N1CCN(c2cccc(Cl)c2)CC1 | 0.0 | 12.2* | 1.6 | 0.0 | 0.4
CCCCNC(=O)c1nc(C2CCN(S(=O)(=O)c3c(F)cccc3F)CC2)oc1-c1ccccc1 | 0.5 | / | / | 0.5 | /
O=C(Nc1cccc(NC(=O)c2cccs2)c1)c1ccc2c(c1)OCO2 | -0.3 | 6.6 | 1.5 | 0.9 | -8.2
O=C(Nc1ccccc1)c1ccc(-c2ccccc2)s1 | 0.3 | 14.5* | 9.3 | 1.5 | 2.6
CC(C)Nc1nc(Nc2ccc(F)cc2)c2sccc2n1 | 0.6 | / | / | 1.0 | /
O=C(/C=C/c1ccc([N+](=O)[O-])cc1)Nc1cccnc1 | -0.1 | 2.8 | 2.9 | 2.4 | 1.7
CC(C)COC(=O)N1CCCCC1c1cc(C(=O)N2CCOCC2)no1 (configuration not stated) | 0.0 | / | / | -0.2 | /
COC(=O)c1cccc(C23CC4(C2)[C@H](CN(Cc2cccnc2)[C@@H]4c2ccccc2)C3c2ccccc2)c1 (some centres not stated) | -0.2 | 5.3 | -16.5 | -0.6 | 0.3
O=C(OC(C(=O)NCC1CCCO1)c1ccccn1)c1cccs1 (configuration not stated) | -0.3 | -2.6 | 10.3 | -3.3 | -3.6
O=C(O)CCC(C(=O)O)N1C(=O)C2C3CCC(C3)C2C1=O (configuration not stated) | 0.0 | / | / | -1.0 | /
CC(C)(C)NC(=O)C(c1ccc(-c2ccccc2)cc1)N(C[C@H]1CC[C@@H]([C@@H]2CC[C@H](CO)O2)O1)C(=O)c1ccc(-c2ccccc2)cc1 (some centres not stated) | 0.4 | 29.9* | 0.0 | -1.1 | 6.2
CN(C)CCNC(=O)C1(C)Cc2c(-c3cccc(C(F)(F)F)c3)ccnc2O1 (configuration not stated) | 0.2 | / | / | 0.2 | /
CN(C(=O)c1ccc(NC(=O)C2CCCN(C(=O)OC(C)(C)C)C2)cc1)C1CCCC1 (configuration not stated) | 0.5 | -1.7 | 2.7 | -0.5 | -3.1
O=C(Nc1ccc(Cl)cc1)Nc1ccc(Cl)c(Cl)c1 | / | 16.1* | 1.9 | / | 0.4
Cc1cccnc1Nc1nc(-c2ccc(O)c(O)c2)cs1 | -0.3 | 27.8* | -27.0 | 7.5 | -17.4
CCOP(=O)(OCC)/C(C#N)=C/c1ccc(-c2ccc(F)cc2F)o1 | -0.2 | 13.3* | -0.1 | 1.0 | -0.1

Screening data as filed in PubChem.
